Reference: ChEMBL document CHEMBL4390663, “Cationic biaryl 1,2,3-triazolyl peptidomimetic amphiphiles: synthesis, antibacterial evaluation and preliminary mechanism of action studies” (Eur J Med Chem, 2019)
In brackets after ≈: the same amount, converted by molar mass.

Tests used:
Clostridioides difficile [1] = test: Antibacterial activity against Clostridium difficile NSW132 RT027 incubated for 48 hrs by CLSI method; assay type: functional; settings: NSW132 RT027, 48 h
How it was run: (§1)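 Broth microdilution per CLSI anaerobe method in pre-reduced (2-4 h) Brucella broth with haemin and vitamin K, 35 °C anaerobically for 48 h. Compounds from 5 mg/mL DMSO stocks, twofold dilutions in water mixed with double-strength broth; final 0.25–128 μg/mL. […] Triplicate; modal MIC read visually as lowest concentration inhibiting growth.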

Escherichia coli = test: Antibacterial activity against Escherichia coli ATCC 25922 incubated for 18 hrs by CLSI method; assay type: functional; settings: ATCC 25922, 18 h
How it was run: (§2)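 Screen run by CO-ADD: mid-log cultures in cation-adjusted MHB, 5 × 10^5 CFU/mL, compounds at up to 32 μg/mL in 1:2 serial dilutions (8 steps), final DMSO ≤0.5%, duplicate. 37 °C for 18 h without shaking; OD600 read against media-only and untreated-bacteria references. MIC = lowest concentration giving ≥80% inhibition; colistin standard.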

Klebsiella pneumoniae = test: Antibacterial activity against Klebsiella pneumoniae 700603 incubated for 18 hrs by CLSI method; assay type: functional; settings: Klebsiella pneumoniae, 700603, 18 h; how it was run: as §2
Clostridioides difficile [2] = test: Antibacterial activity against Clostridium difficile ATCC 700057 incubated for 48 hrs by CLSI method; assay type: functional; settings: ATCC 700057, 48 h; how it was run: as §1
Pseudomonas aeruginosa = test: Antimicrobial activity against Pseudomonas aeruginosa ATCC 27853 incubated for 18 hrs by CLSI method; assay type: functional; settings: ATCC 27853, 18 h; how it was run: as §2
Staphylococcus aureus [3] = test: Antimicrobial activity against Staphylococcus aureus ATCC 43300 incubated for 18 hrs by CLSI method; assay type: functional; settings: ATCC 43300, 18 h
Streptococcus pneumoniae = test: Antibacterial activity against Streptococcus pneumoniae ATCC 49619 incubated for 24 hrs by CLSI method; assay type: functional; settings: ATCC 49619, 24 h
How it was run: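 CLSI broth microdilution in MHB with 2.5% lysed horse blood, 5% CO2, 35 °C, 24 h. Compounds from 5 mg/mL DMSO stocks diluted in water plus double-strength broth; final 0.25–128 μg/mL. […] Triplicate; modal MIC read visually as lowest growth-inhibiting concentration.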

Staphylococcus aureus [4] = test: Antimicrobial activity against Staphylococcus aureus ATCC 29213 incubated for 24 hrs by CLSI method; assay type: functional; settings: ATCC 29213, 24 h
How it was run: (§3)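 Broth microdilution per CLSI aerobic guidance in Mueller Hinton broth, ambient air, 35 °C for 24 h. DMSO stocks were diluted in water, then serially diluted with double-strength broth inoculum added, for final 0.25–128 μg/mL. […] MIC was read visually as the lowest concentration inhibiting growth; the modal value of triplicates was recorded.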

Staphylococcus aureus [5] = test: Antibacterial activity against methicillin-resistant Staphylococcus aureus NCTC 10442 incubated for 24 hrs by CLSI method; assay type: functional; settings: NCTC 10442, 24 h; how it was run: as §3
Enterococcus faecalis = test: Antibacterial activity against Enterococcus faecalis ATCC 29212 incubated for 24 hrs by CLSI method; assay type: functional; settings: ATCC 29212, 24 h
Acinetobacter baumannii = test: Antimicrobial activity against Acinetobacter baumannii ATCC 19606 incubated for 18 hrs by CLSI method; assay type: functional; settings: ATCC 19606 = CIP 70.34 = JCM 6841, 18 h; how it was run: as §2
[6] = Cytotoxicity against human HEK293 cells assessed as reduction in cell growth incubated for 20 hrs by resazurin dye-based fluorometric assay
How it was run: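 HEK293 cells, 5000 per well in DMEM + 10% FBS, exposed to compounds (top 32 μg/mL, 1:2 serial dilution ×8, ≤0.5% DMSO, duplicate) for 20 h at 37 °C, 5% CO2. Resazurin added (2.3 μg/mL final), 3 h further; fluorescence ex 560/em 590 nm. CC50 from sigmoidal dose-response fit against log concentration; tamoxifen standard.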

| Compound | MIC (Clostridioides difficile [1]) | MIC (Escherichia coli) | MIC (Klebsiella pneumoniae) | MIC (Clostridioides difficile [2]) | MIC (Pseudomonas aeruginosa) | MIC (Staphylococcus aureus [3]) | MIC (Streptococcus pneumoniae) | MIC (Staphylococcus aureus [4]) | MIC (Staphylococcus aureus [5]) | MIC (Enterococcus faecalis) | MIC (Acinetobacter baumannii) | CC50 at 20 h [6] |
| --- | --- | --- | --- | --- | --- | --- | --- | --- | --- | --- | --- | --- |
| CC(C)CCOc1ccc2ccccc2c1-c1c(OCc2cn(C[C@@H](CCCNC(=N)N)NC(=O)CCc3ccccc3)nn2)ccc2ccccc12.Cl | 16 µg/mL | > 32 µg/mL | > 32 µg/mL | 16 µg/mL | > 32 µg/mL | 4 µg/mL | 8 µg/mL | 4 µg/mL | 4 µg/mL | 8 µg/mL | > 32 µg/mL | 15.9 µg/mL |
| CC(C)CCOc1ccccc1-c1ccccc1OCc1cn(C[C@@H](CCCCN)NC(=O)[C@@H](CCCNC(=N)N)n2cc(CCc3ccccc3)nn2)nn1.Cl.Cl | 8 µg/mL | 8 µg/mL | 16 µg/mL | 8 µg/mL | 8 µg/mL | 2 µg/mL | 8 µg/mL | 4 µg/mL | 4 µg/mL | 8 µg/mL | 16 µg/mL | > 32 µg/mL |
| CC(C)CCOc1ccc2ccccc2c1-c1c(OCc2cn(C[C@@H](CCCCN)NC(=O)[C@@H](CCCNC(=N)N)NC(=O)Cc3ccccc3)nn2)ccc2ccccc12.Cl.Cl | 16 µg/mL | 8 µg/mL | 32 µg/mL | 8 µg/mL | 16 µg/mL | 2 µg/mL | 4 µg/mL | 2 µg/mL | 4 µg/mL | 4 µg/mL | 32 µg/mL | 12.1 µg/mL |
| CC(C)CCOc1ccc2ccccc2c1-c1c(OCc2cn(C[C@@H](CCCCN)NC(=O)C3CC3)nn2)ccc2ccccc12.Cl | 64 µg/mL |  |  | 16 µg/mL |  |  | 16 µg/mL | 8 µg/mL | 8 µg/mL | 8 µg/mL |  |  |
| Cc1ccc(CC(=O)N[C@H](CCCCN)Cn2cc(COc3ccc4ccccc4c3-c3c(OCCC(C)C)ccc4ccccc34)nn2)cc1.Cl | 32 µg/mL |  |  | 16 µg/mL |  |  | 32 µg/mL | 8 µg/mL | 8 µg/mL | 8 µg/mL |  |  |
| CC(C)CCOc1ccc2ccccc2c1-c1c(OCc2cn(C[C@@H](CCCCN)NC(=O)c3ccccc3)nn2)ccc2ccccc12.Cl | 32 µg/mL |  |  | 32 µg/mL |  |  | 16 µg/mL | 8 µg/mL | 8 µg/mL | 8 µg/mL |  |  |
| CC(C)CCOc1ccc2ccccc2c1-c1c(OCc2cn(C[C@@H](CCCCN)NC(=O)c3ccc4ccccc4c3)nn2)ccc2ccccc12.Cl | 64 µg/mL |  |  | 64 µg/mL |  |  | 32 µg/mL | 16 µg/mL | 16 µg/mL | 8 µg/mL |  |  |
| CC(C)CCOc1ccc2ccccc2c1-c1c(OCc2cn(C[C@@H](CCCCN)NC(=O)[C@@H](CCCNC(=N)N)NC(=O)CCCc3ccccc3)nn2)ccc2ccccc12.Cl.Cl | 16 µg/mL |  |  | 8 µg/mL |  |  | 4 µg/mL | 2 µg/mL | 4 µg/mL | 2 µg/mL |  |  |
| CC(C)CCOc1ccc2ccccc2c1-c1c(OCc2cn(C[C@@H](CCCCN)NC(=O)c3cccs3)nn2)ccc2ccccc12.Cl | 64 µg/mL |  |  | 32 µg/mL |  |  | 16 µg/mL | 8 µg/mL | 8 µg/mL | 8 µg/mL |  |  |
| CC/C(=C(\c1ccccc1)c1ccc(OCCN(C)C)cc1)c1ccccc1 [TAMOXIFEN] |  |  |  |  |  |  |  |  |  |  |  | 13.1 µg/mL (≈ 35.3 µM) |
| CC(C)CCOc1ccc2ccccc2c1-c1c(OCc2cn(C[C@@H](CCCCN)NC(=O)CC(C)C)nn2)ccc2ccccc12.Cl | 32 µg/mL |  |  | 16 µg/mL |  |  | 16 µg/mL | 8 µg/mL | 8 µg/mL | 8 µg/mL |  |  |
| CC(C)CCOc1ccc2ccccc2c1-c1c(OCc2cn(C[C@@H](CCCCN)NC(=O)Cc3ccc(Br)cc3)nn2)ccc2ccccc12.Cl | 64 µg/mL |  |  | 32 µg/mL |  |  | 32 µg/mL | 4 µg/mL | 8 µg/mL | 8 µg/mL |  |  |
| CC(C)CCOc1ccc2ccccc2c1-c1c(OCc2cn(C[C@@H](CCCCN)NC(=O)C3=CCCC3)nn2)ccc2ccccc12.Cl | 64 µg/mL |  |  | 32 µg/mL |  |  | 16 µg/mL | 8 µg/mL | 8 µg/mL | 8 µg/mL |  |  |
| CC(C)CCOc1ccc2ccccc2c1-c1c(OCc2cn(C[C@@H](CCCCN)NC(=O)[C@@H](CCCNC(=N)N)NC(=O)OCC3c4ccccc4-c4ccccc43)nn2)ccc2ccccc12.Cl.Cl | 64 µg/mL |  |  | 32 µg/mL |  |  | 8 µg/mL | 8 µg/mL | 8 µg/mL | 8 µg/mL |  |  |
| CC(C)CCOc1ccc2ccccc2c1-c1c(OCc2cn(C[C@@H](CCCCN)NC(=O)CCCc3ccccc3)nn2)ccc2ccccc12.Cl | 64 µg/mL |  |  | 32 µg/mL |  |  | 32 µg/mL | 8 µg/mL | 16 µg/mL | 8 µg/mL |  |  |
| CC(C)CCOc1ccc2ccccc2c1-c1c(OCc2cn(C[C@@H](CCCCN)NC(=O)c3ccco3)nn2)ccc2ccccc12.Cl | 32 µg/mL |  |  | 16 µg/mL |  |  | 16 µg/mL | 8 µg/mL | 8 µg/mL | 8 µg/mL |  |  |
| CC(C)CCOc1ccc2ccccc2c1-c1c(OCc2cn(C[C@@H](CCCCN)NC(=O)C3(N)CCOCC3)nn2)ccc2ccccc12.Cl.Cl | 64 µg/mL |  |  | 32 µg/mL |  |  | 16 µg/mL | 16 µg/mL | 16 µg/mL | 16 µg/mL |  |  |
| CC(C)CCOc1ccc2ccccc2c1-c1c(OCc2cn(C[C@@H](CCCCN)NC(=O)OCc3ccccc3)nn2)ccc2ccccc12.Cl | 32 µg/mL |  |  | 32 µg/mL |  |  | 16 µg/mL | 4 µg/mL | 8 µg/mL | 8 µg/mL |  |  |
| CC(C)CCOc1ccc2ccccc2c1-c1c(OCc2cn(C[C@@H](CCCCN)NC(=O)C3=CCCCC3)nn2)ccc2ccccc12.Cl | 32 µg/mL |  |  | 32 µg/mL |  |  | 16 µg/mL | 8 µg/mL | 8 µg/mL | 8 µg/mL |  |  |
| CC(C)CCOc1ccc2ccccc2c1-c1c(OCc2cn(C[C@@H](CCCCN)NC(=O)[C@@H]3CCC(=O)N3)nn2)ccc2ccccc12.Cl | 64 µg/mL |  |  | 32 µg/mL |  |  | 32 µg/mL | 16 µg/mL | 16 µg/mL | 16 µg/mL |  |  |
